In ChEMBL document CHEMBL3425455, “Short Hydrophobic Peptides with Cyclic Constraints Are Potent Glucagon-like Peptide-1 Receptor (GLP-1R) Agonists” (J Med Chem, 2015):
Positions of bridges follow the written chain, without caps; N, C: chain ends. Non-standard residues stand in square brackets, D forms with d. Residues, ends and D or L forms follow the SMILES beside them. Bip(2'-Et-4'-OMe) = CCc1cc(OC)ccc1-c1ccc(C[C@H](N)C(=O)O)cc1; Bip(2'-Me) = Cc1ccccc1-c1ccc(C[C@H](N)C(=O)O)cc1; αMePhe(2,6-F2) = C[C@](N)(Cc1c(F)cccc1F)C(=O)O; Tyr(3-I) = N[C@@H](Cc1ccc(O)c(I)c1)C(=O)O; αMePhe(2-F) = C[C@](N)(Cc1ccccc1F)C(=O)O; hhPhe = N[C@@H](CCCc1ccccc1)C(=O)O; Aad = N[C@@H](CCCC(=O)O)C(=O)O; Aib = CC(C)(N)C(=O)O

Legend:
[1] = target: T1, Glucagon-like peptide 1 receptor (Homo sapiens, UniProt P43220); assay: Agonist activity at human GLP-1R expressed in CHO cells assessed as cAMP accumulation incubated for 30 mins; assay type: functional, cell-based
In short: (§1)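 CHO cells stably expressing human GLP-1R, grown in DMEM/F12 with GlutaMAX, PenStrep and Geneticin, were lifted and resuspended in HBSS with 5.56 mM glucose, 0.1% BSA, 0.5 mM IBMX, 5 mM HEPES (final). 1000 cells/well were exposed to compound (10 μM to 100 fM) for 30 min at room temperature. After lysis with tracer/ULight reagents (2 h, room temperature), cAMP was read by LANCE Ultra TR-FRET. Values are geometric means with standard error.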

[2] = target: T1, Glucagon-like peptide 1 receptor; assay: Agonist activity at human GLP-1R expressed in CHO cells assessed as cAMP accumulation incubated for 30 mins relative to GLP1; assay type: functional, cell-based; in short: as §1
[3] = target: T1, Glucagon-like peptide 1 receptor; assay: Displacement of [125I]-18 from human GLP-1R expressed in CHO cell membranes incubated for 120 mins by scintillation counting based radioligand binding assay
[4] = target: T1, Glucagon-like peptide 1 receptor; assay: Ratio of Ki for displacement of [125I]-18 from human GLP-1R expressed in CHO cell membranes by scintillation counting based radioligand binding assay to EC50 for Agonist activity at human GLP-1R expressed in CHO cells assessed as cAMP accumulation

T1 sequence (P43220 whole entry): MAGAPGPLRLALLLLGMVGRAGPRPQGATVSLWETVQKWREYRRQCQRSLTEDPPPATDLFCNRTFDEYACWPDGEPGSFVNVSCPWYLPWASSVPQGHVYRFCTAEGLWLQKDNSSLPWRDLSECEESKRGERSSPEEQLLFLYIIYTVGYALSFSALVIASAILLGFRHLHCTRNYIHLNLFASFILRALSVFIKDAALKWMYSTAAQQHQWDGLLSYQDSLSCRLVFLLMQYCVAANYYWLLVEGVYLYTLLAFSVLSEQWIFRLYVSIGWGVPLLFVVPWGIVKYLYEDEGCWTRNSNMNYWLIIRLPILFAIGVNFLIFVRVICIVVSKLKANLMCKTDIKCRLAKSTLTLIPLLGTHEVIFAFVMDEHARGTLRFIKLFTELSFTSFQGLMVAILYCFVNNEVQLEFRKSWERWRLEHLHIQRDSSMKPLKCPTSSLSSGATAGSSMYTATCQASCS

| Structure (SMILES) | EC50 [1] [nM] | Activity [2] [%] | Ki [3] [nM] | Ratio [4] |
| --- | --- | --- | --- | --- |
| CCc1cc(OC)ccc1-c1ccc(C[C@H](NC(=O)[C@H](CC(=O)O)NC(=O)[C@H](CO)NC(=O)[C@@H](NC(=O)[C@](C)(Cc2ccccc2F)NC(=O)[C@H]2CSSCC[C@H](NC(=O)[C@@H](N)Cc3cnc[nH]3)C(=O)N[C@@H](CCC(=O)O)C(=O)NCC(=O)N2)[C@@H](C)O)C(=O)N[C@@H](CCCc2ccccc2)C(N)=O)cc1 | 730 | > 85 | > 8000 | – |
| CCc1cc(OC)ccc1-c1ccc(C[C@H](NC(=O)[C@@H]2CCCCNC(=O)CC[C@H](NC(=O)CNC(=O)[C@H](CCC(=O)O)NC(=O)C(C)(C)NC(=O)[C@@H](N)Cc3cnc[nH]3)C(=O)N[C@@](C)(Cc3ccccc3F)C(=O)N[C@@H]([C@@H](C)O)C(=O)N[C@@H](CO)C(=O)N2)C(=O)N[C@@H](CCCc2ccccc2)C(N)=O)cc1 (H-H[Aib]EGE[αMePhe(2-F)]TSK[Bip(2'-Et-4'-OMe)][hhPhe]-NH2; lactam 5-9) | 430 | > 85 | 320 | – |
| CCc1cc(OC)ccc1-c1ccc(C[C@H](NC(=O)[C@@H]2CCCCNC(=O)C[C@H](NC(=O)CNC(=O)[C@H](CCC(=O)O)NC(=O)C(C)(C)NC(=O)[C@@H](N)Cc3cnc[nH]3)C(=O)N[C@@](C)(Cc3ccccc3F)C(=O)N[C@@H]([C@@H](C)O)C(=O)N[C@@H](CO)C(=O)N2)C(=O)N[C@@H](CCCc2ccccc2)C(N)=O)cc1 (H-H[Aib]EGD[αMePhe(2-F)]TSK[Bip(2'-Et-4'-OMe)][hhPhe]-NH2; lactam 5-9) | 320 | > 85 | 1200 | – |
| CCc1cc(OC)ccc1-c1ccc(C[C@H](NC(=O)[C@@H]2CC(=O)NCCCC[C@H](NC(=O)CNC(=O)[C@H](CCC(=O)O)NC(=O)C(C)(C)NC(=O)[C@@H](N)Cc3cnc[nH]3)C(=O)N[C@@](C)(Cc3ccccc3F)C(=O)N[C@@H]([C@@H](C)O)C(=O)N[C@@H](CO)C(=O)N2)C(=O)N[C@@H](CCCc2ccccc2)C(N)=O)cc1 (H-H[Aib]EGK[αMePhe(2-F)]TSD[Bip(2'-Et-4'-OMe)][hhPhe]-NH2; lactam 5-9) | 68 | > 85 | 59 | – |
| CCc1cc(OC)ccc1-c1ccc(C[C@H](NC(=O)[C@H](CC(=O)O)NC(=O)[C@H](CO)NC(=O)[C@@H](NC(=O)[C@](C)(Cc2ccccc2F)NC(=O)[C@@H](NC(=O)CNC(=O)[C@H](CCC(=O)O)NC(=O)C(C)(C)NC(=O)[C@@H](N)Cc2cnc[nH]2)[C@@H](C)O)[C@@H](C)O)C(=O)N[C@@H](CCCc2ccccc2)C(N)=O)cc1 (H-H[Aib]EGT[αMePhe(2-F)]TSD[Bip(2'-Et-4'-OMe)][hhPhe]-NH2) | 0.12 | > 85 | 0.57 | 3.5 |
| CCc1cc(OC)ccc1-c1ccc(C[C@H](NC(=O)[C@H](CC(=O)O)NC(=O)[C@H](CO)NC(=O)[C@@H](NC(=O)[C@](C)(Cc2ccccc2F)NC(=O)[C@H]2CCSSC[C@@H](NC(=O)[C@@H](N)Cc3cnc[nH]3)C(=O)N[C@@H](CCC(=O)O)C(=O)NCC(=O)N2)[C@@H](C)O)C(=O)N[C@@H](CCCc2ccccc2)C(N)=O)cc1 | 81 | > 85 | 550 | – |
| CCc1cc(OC)ccc1-c1ccc(C[C@H](NC(=O)[C@H](CC(=O)O)NC(=O)[C@H](CO)NC(=O)[C@@H](NC(=O)[C@](C)(Cc2c(F)cccc2F)NC(=O)[C@@H](NC(=O)CNC(=O)[C@H](CCC(=O)O)NC(=O)C(C)(C)NC(=O)[C@@H](N)Cc2cnc[nH]2)[C@@H](C)O)[C@@H](C)O)C(=O)N[C@@H](Cc2ccc(-c3ccccc3C)cc2)C(N)=O)cc1 (H-H[Aib]EGT[αMePhe(2,6-F2)]TSD[Bip(2'-Et-4'-OMe)][Bip(2'-Me)]-NH2) | 0.19 | > 85 | 0.66 | 3.5 |
| CCc1cc(OC)ccc1-c1ccc(C[C@H](NC(=O)[C@@H]2CCCC(=O)NCCCC[C@H](NC(=O)CNC(=O)[C@H](CCC(=O)O)NC(=O)C(C)(C)NC(=O)[C@@H](N)Cc3cnc[nH]3)C(=O)N[C@@](C)(Cc3ccccc3F)C(=O)N[C@@H]([C@@H](C)O)C(=O)N[C@@H](CO)C(=O)N2)C(=O)N[C@@H](CCCc2ccccc2)C(N)=O)cc1 (H-H[Aib]EGK[αMePhe(2-F)]TS[Aad][Bip(2'-Et-4'-OMe)][hhPhe]-NH2; lactam 5-9) | 95 | > 85 | 300 | – |
| CCc1cc(OC)ccc1-c1ccc(C[C@H](NC(=O)[C@H](CC(=O)O)NC(=O)[C@H](CO)NC(=O)[C@@H](NC(=O)[C@](C)(Cc2ccccc2F)NC(=O)[C@H]2CSSCC[C@@H](NC(=O)[C@@H](N)Cc3cnc[nH]3)C(=O)N[C@@H](CCC(=O)O)C(=O)NCC(=O)N2)[C@@H](C)O)C(=O)N[C@@H](CCCc2ccccc2)C(N)=O)cc1 | 110 | > 85 | 4800 | 43 |
| CCc1cc(OC)ccc1-c1ccc(C[C@H](NC(=O)[C@H](CC(=O)O)NC(=O)[C@H](CO)NC(=O)[C@@H](NC(=O)[C@](C)(Cc2ccccc2F)NC(=O)[C@@H]2CCSSCC[C@H](NC(=O)[C@@H](N)Cc3cnc[nH]3)C(=O)N[C@@H](CCC(=O)O)C(=O)NCC(=O)N2)[C@@H](C)O)C(=O)N[C@@H](CCCc2ccccc2)C(N)=O)cc1 | 390 | > 85 | 3000 | – |
| CCc1cc(OC)ccc1-c1ccc(C[C@H](NC(=O)[C@H](CC(=O)O)NC(=O)[C@H](CO)NC(=O)[C@@H](NC(=O)[C@](C)(Cc2ccccc2F)NC(=O)[C@@H](NC(=O)CNC(=O)[C@H](CCC(=O)O)NC(=O)C(C)(C)NC(=O)[C@@H](N)Cc2cnc[nH]2)[C@@H](C)O)[C@@H](C)O)C(=O)N[C@@H](Cc2ccc(O)c(I)c2)C(N)=O)cc1 (H-H[Aib]EGT[αMePhe(2-F)]TSD[Bip(2'-Et-4'-OMe)][Tyr(3-I)]-NH2) | 0.045 | > 85 | 6 | – |
| CCc1cc(OC)ccc1-c1ccc(C[C@H](NC(=O)[C@H](CC(=O)O)NC(=O)[C@H](CO)NC(=O)[C@@H](NC(=O)[C@](C)(Cc2ccccc2F)NC(=O)[C@H]2CCSSC[C@H](NC(=O)[C@@H](N)Cc3cnc[nH]3)C(=O)N[C@@H](CCC(=O)O)C(=O)NCC(=O)N2)[C@@H](C)O)C(=O)N[C@@H](CCCc2ccccc2)C(N)=O)cc1 | 190 | > 85 | 980 | – |
| CCc1cc(OC)ccc1-c1ccc(C[C@H](NC(=O)[C@H](CC(=O)O)NC(=O)[C@H](CO)NC(=O)[C@@H](NC(=O)[C@](C)(Cc2ccccc2F)NC(=O)[C@@H]2CSSC[C@@H](NC(=O)[C@@H](N)Cc3cnc[nH]3)C(=O)N[C@@H](CCC(=O)O)C(=O)NCC(=O)N2)[C@@H](C)O)C(=O)N[C@@H](CCCc2ccccc2)C(N)=O)cc1 | 600 | > 85 | 2400 | – |
| CCc1cc(OC)ccc1-c1ccc(C[C@H](NC(=O)[C@H](CC(=O)O)NC(=O)[C@H](CO)NC(=O)[C@@H](NC(=O)[C@](C)(Cc2ccccc2F)NC(=O)[C@H]2CCSSCC[C@H](NC(=O)[C@@H](N)Cc3cnc[nH]3)C(=O)N[C@@H](CCC(=O)O)C(=O)NCC(=O)N2)[C@@H](C)O)C(=O)N[C@@H](CCCc2ccccc2)C(N)=O)cc1 | 1.8 | > 85 | 130 | – |
| CCc1cc(OC)ccc1-c1ccc(C[C@H](NC(=O)[C@@H]2CCC(=O)NCCCC[C@H](NC(=O)CNC(=O)[C@H](CCC(=O)O)NC(=O)C(C)(C)NC(=O)[C@@H](N)Cc3cnc[nH]3)C(=O)N[C@@](C)(Cc3ccccc3F)C(=O)N[C@@H]([C@@H](C)O)C(=O)N[C@@H](CO)C(=O)N2)C(=O)N[C@@H](CCCc2ccccc2)C(N)=O)cc1 (H-H[Aib]EGK[αMePhe(2-F)]TSE[Bip(2'-Et-4'-OMe)][hhPhe]-NH2; lactam 5-9) | 10 | > 85 | 17 | – |
| CCc1cc(OC)ccc1-c1ccc(C[C@H](NC(=O)[C@H](CC(=O)O)NC(=O)[C@H](CO)NC(=O)[C@@H](NC(=O)[C@](C)(Cc2ccccc2F)NC(=O)[C@H]2CCSSCC[C@@H](NC(=O)[C@@H](N)Cc3cnc[nH]3)C(=O)N[C@@H](CCC(=O)O)C(=O)NCC(=O)N2)[C@@H](C)O)C(=O)N[C@@H](CCCc2ccccc2)C(N)=O)cc1 | 0.73 | > 85 | 41 | – |
| CCc1cc(OC)ccc1-c1ccc(C[C@H](NC(=O)[C@H](CC(=O)O)NC(=O)[C@H](CO)NC(=O)[C@@H](NC(=O)[C@](C)(Cc2ccccc2F)NC(=O)[C@@H]2CSSC[C@H](NC(=O)[C@@H](N)Cc3cnc[nH]3)C(=O)N[C@@H](CCC(=O)O)C(=O)NCC(=O)N2)[C@@H](C)O)C(=O)N[C@@H](CCCc2ccccc2)C(N)=O)cc1 | 670 | > 85 | > 3100 | – |
| CCc1cc(OC)ccc1-c1ccc(C[C@H](NC(=O)[C@H](CC(=O)O)NC(=O)[C@H](CO)NC(=O)[C@@H](NC(=O)[C@](C)(Cc2ccccc2F)NC(=O)[C@@H]2CCSSCC[C@@H](NC(=O)[C@@H](N)Cc3cnc[nH]3)C(=O)N[C@@H](CCC(=O)O)C(=O)NCC(=O)N2)[C@@H](C)O)C(=O)N[C@@H](CCCc2ccccc2)C(N)=O)cc1 | 200 | > 85 | 1700 | – |
